In brackets after ≈: the same amount, converted by molar mass. Non-standard residues stand in square brackets, D forms with d. Residues, ends and D or L forms follow the SMILES beside them. hArg = N=C(N)NCCCC[C@H](N)C(=O)O
What was measured:
E. coli ATCC 8739 [1] = assay: Resistance development assay; format: cell-based; conditions: for fold increase in MIC: E. coli ATCC 8739, sub-MIC exposure; for MIC: Escherichia coli, ATCC8739
E. coli ATCC 8739 [2] = assay: Cytoplasmic membrane depolarization assay; format: cell-based; conditions: E. coli ATCC 8739, membrane depolarisation
Summary of the method: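 E. coli ATCC 8739 washed twice and resuspended to OD600 0.05 in 5 mM HEPES (pH 7.4) with 20 mM glucose and 100 mM KCl. Cells incubated 1 h in the dark with Disc3(5) solution (20 µM). Baseline read every 1 min for 5 min ([…]/em 645 nm). Peptide at various concentrations or melittin control then added; read every 1 min for 15 min.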

LPS-binding assay = conditions: BC displacement, peptide 0.5-32 μM
Summary of the method: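 BODIPY-TR cadaverine displacement: LPS (25 µg/mL) preincubated with BC dye (2.5 µg/mL) for 4 h at room temperature. Peptides, with melittin as positive control, prepared at 0.5–32 µM in Tris–HCl pH 7.4 and combined with LPS–BC mixture for 1 h at 37 °C. Fluorescence read at ex 590/em 645 nm; triplicates, independent experiments.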

E. coli ATCC 8739 [3] = assay: Thermal and trypsin sensitivity; format: cell-based; conditions: for MIC, 80 °C: E. coli ATCC 8739, peptide heated at 80 °C for 10 min, no trypsin; for MBC, Control / MIC, Control: E. coli ATCC 8739, untreated peptide
E. coli ATCC 8739 [4] = assay: Salts and serum sensitivity; format: cell-based; conditions: for MIC, NH4+: E. coli ATCC 8739, 6 μM NH4Cl; for MIC, Zn2+: E. coli ATCC 8739, 8 mM ZnCl2; for MBC, Serum 10% / MIC, Serum 10%: E. coli ATCC 8739, 10% FBS
[5] = test system: Wax Moth Larvae (Galleria mellonella); assay: In vivo toxicity in larvae; conditions: uninfected larvae, 4 × MIC of peptide 7, five-day observation
Summary of the method: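 Uninfected Galleria mellonella larvae (250 ± 20 mg), ten per group, given test compound at 4 × MIC; PBS as vehicle-only group. Kept at 24 °C and survival scored every 24 h for five days.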

[6] = E. coli ATCC 8739, 2.5 mM CaCl2

SMILES: CNC(C)C1CCC(N)C(OC2C(N)CC(N)C(OC3OCC(C)(O)C(NC)C3O)C2O)O1 (stereo not drawn) [Gentamicin]
- fold increase in MIC (E. coli ATCC 8739 [1]; twenty passages (twenty days)): 32 fold
- MIC (E. coli ATCC 8739 [1]): 2 µM (≈ 0.955 µg/mL)

SMILES: CO/N=C(\C(=O)N[C@@H]1C(=O)N2C(C(=O)O)=C(COC(C)=O)CS[C@H]12)c1csc(N)n1 [Cefotaxime]
- fold increase in MIC (E. coli ATCC 8739 [1]; twenty passages (twenty days)): 32 fold
- MIC (E. coli ATCC 8739 [1]): 1 µM (≈ 0.455 µg/mL)

SMILES: CO[C@H]1/C=C/O[C@@]2(C)Oc3c(C)c(O)c4c(O)c(c(/C=N/N5CCN(C)CC5)c(O)c4c3C2=O)NC(=O)/C(C)=C\C=C\[C@H](C)[C@H](O)[C@@H](C)[C@@H](O)[C@@H](C)[C@H](OC(C)=O)[C@@H]1C [Rifampicin]
- fold increase in MIC (E. coli ATCC 8739 [1]; within five passages): 512 fold
- MIC (E. coli ATCC 8739 [1]): 8 µM (≈ 6.58 µg/mL)

SMILES: CC[C@H](C)[C@H](NC(=O)CN)C(=O)NCC(=O)N[C@@H](C)C(=O)N[C@H](C(=O)N[C@@H](CC(C)C)C(=O)N[C@@H](CCCCN)C(=O)N[C@H](C(=O)N[C@@H](CC(C)C)C(=O)N[C@H](C(=O)N[C@H](C(=O)NCC(=O)N[C@@H](CC(C)C)C(=O)N1CCC[C@H]1C(=O)N[C@@H](C)C(=O)N[C@@H](CC(C)C)C(=O)N[C@H](C(=O)N[C@@H](CO)C(=O)N[C@@H](Cc1c[nH]c2ccccc12)C(=O)N[C@H](C(=O)N[C@@H](CCCCN)C(=O)N[C@@H](CCCNC(=N)N)C(=O)N[C@@H](CCCCN)C(=O)N[C@@H](CCCNC(=N)N)C(=O)N[C@@H](CCC(N)=O)C(=O)N[C@@H](CCC(N)=O)C(N)=O)[C@@H](C)CC)[C@@H](C)CC)[C@@H](C)O)[C@@H](C)O)C(C)C)C(C)C [Melittin]
- concentration at maximum Disc3(5) fluorescence (E. coli ATCC 8739 [2]): 2 µM
- incubation time to maximum Disc3(5) fluorescence (E. coli ATCC 8739 [2]): 3 min
- concentration at which LPS-binding affinity peaked (LPS-binding assay): 16 µM
- fold increase of MIC and MBC values (E. coli ATCC 8739 [3]; E. coli ATCC 8739, 0.25 mg/mL trypsin): 32 fold
- MIC, 80 °C (E. coli ATCC 8739 [3]): 2 µM (≈ 5.69 µg/mL)
- MBC, Control (E. coli ATCC 8739 [3]): 2 µM (≈ 5.69 µg/mL)
- MIC, Control (E. coli ATCC 8739 [3]): 2 µM (≈ 5.69 µg/mL)

SMILES: C[C@H](NC(=O)[C@H](Cc1c[nH]c2ccccc12)NC(=O)CNC(=O)[C@H](CCCNC(=N)N)NC(=O)[C@H](Cc1c[nH]c2ccccc12)NC(=O)[C@H](Cc1c[nH]c2ccccc12)NC(=O)[C@H](CO)NC(=O)[C@H](CO)NC(=O)[C@H](Cc1c[nH]c2ccccc12)NC(=O)CN)C(=O)N[C@@H](CCCCN)C(=O)N[C@@H](Cc1c[nH]c2ccccc12)C(=O)N[C@@H](C)C(=O)N[C@@H](CO)C(=O)N[C@@H](CCCCN)C(=O)NCC(=O)N[C@@H](Cc1c[nH]c2ccccc12)C(=O)NCC(=O)N[C@@H](CCCCN)C(N)=O [Peptide 6, [Trp^2,5,6,9,12,17]-des-(Asp20-Cys37)-E2P] (H-GWSSWWRGWAKWASKGWGK-NH2)
- MIC, NH4+ (E. coli ATCC 8739 [4]): 4 µM
- MBC, Mg2+ (E. coli ATCC 8739 [4]; E. coli ATCC 8739, 1 mM MgCl2): 32 µM
- MIC, Mg2+ (E. coli ATCC 8739 [4]; E. coli ATCC 8739, 1 mM MgCl2): 32 µM
- MIC, Zn2+ (E. coli ATCC 8739 [4]): 4 µM
- MBC, Serum 10% (E. coli ATCC 8739 [4]): 4 µM
- MIC, Serum 10% (E. coli ATCC 8739 [4]): 4 µM
- MBC, Serum 20% (E. coli ATCC 8739 [4]; E. coli ATCC 8739, 20% FBS): 8 µM
- MIC, Serum 20% (E. coli ATCC 8739 [4]; E. coli ATCC 8739, 20% FBS): 8 µM

SMILES: CCn1cc(C(=O)O)c(=O)c2cc(F)c(N3CCNCC3)cc21 [Norfloxacin]
- fold increase in MIC (E. coli ATCC 8739 [1]; twenty passages (twenty days)): 512 fold
- MIC (E. coli ATCC 8739 [1]): 0.25 µM (≈ 0.0798 µg/mL)

SMILES: CC[C@H](C)[C@H](NC(=O)[C@H](CO)NC(=O)[C@H](CO)NC(=O)[C@H](Cc1ccccc1)NC(=O)CN)C(=O)N[C@@H](Cc1ccccc1)C(=O)N[C@@H](CCCCNC(=N)N)C(=O)NCC(=O)N[C@H](C(=O)N[C@@H](C)C(=O)N[C@@H](CCCCNC(=N)N)C(=O)N[C@@H](Cc1ccccc1)C(=O)N[C@@H](C)C(=O)N[C@@H](CO)C(=O)N[C@@H](CCCCNC(=N)N)C(=O)NCC(=O)N[C@@H](CC(C)C)C(=O)NCC(=O)N[C@@H](CCCCNC(=N)N)C(N)=O)C(C)C [Peptide 7, [hArg^7,11,15,19]-des-(Asp20-Cys37)-E2P] (H-GFSSIF[hArg]GVA[hArg]FAS[hArg]GLG[hArg]-NH2)
- MIC, 80 °C (E. coli ATCC 8739 [3]): 2 µM (≈ 4.19 µg/mL)
- MBC, Control (E. coli ATCC 8739 [3]): 2 µM (≈ 4.19 µg/mL)
- MIC, Control (E. coli ATCC 8739 [3]): 2 µM (≈ 4.19 µg/mL)
- effect on survival of larvae (toxicity) [5]: did not affect the survival of the larvae
- MIC, Fe3+ (E. coli ATCC 8739 [4]; E. coli ATCC 8739, 4 μM FeCl3): 2 µM
- MIC, NH4+ (E. coli ATCC 8739 [4]): 2 µM
- MIC, K+ (E. coli ATCC 8739 [4]; E. coli ATCC 8739, 0.5 mM KCl): 2 µM
- MIC, Mg2+ (E. coli ATCC 8739 [4]; E. coli ATCC 8739, 1 mM MgCl2): 8 µM
- MBC, Ca2+ (E. coli ATCC 8739 [4]; [6]): 64 µM
- MIC, Ca2+ (E. coli ATCC 8739 [4]; [6]): 64 µM
- MIC, Zn2+ (E. coli ATCC 8739 [4]): 4 µM
- MBC, Serum 10% (E. coli ATCC 8739 [4]): 4 µM
- MIC, Serum 10% (E. coli ATCC 8739 [4]): 4 µM
